Data set [1] in a line: melting temperature; fluorescence melt of hairpins on a sequencing array, two-state fit, raised by 9.35 °C to match UV melts. The following applies: sodium 0.088 M. In outline: (§1)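 In 50 mM Na-HEPES pH 8.0 containing 25 mM NaCl, hairpins from the library on a sequenced MiSeq flow cell were imaged for Cy3 fluorescence at 2.5 °C steps up to 60 °C, with Cy3 and quencher oligos annealed. After normalisation to pre-quench Cy3 and to control constructs, two-state fits with bootstrapping gave melting temperature and folding enthalpy. Four replicates were combined by inverse-variance weighting, and fitted temperatures were shifted up by 9.35 °C to match UV melts.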

Data set [2] is described as follows: folding enthalpy; higher = less favourable; fluorescence melt of hairpins on a sequencing array, two-state fit. The following applies: sodium 0.088 M. In outline:
as §1

For the sequence GATCTGAGTTCAGATC ((((((....)))))), the Tm in data set [1] is 49.9 °C. Besides, in data set [2], the folding enthalpy is -43.7 kcal/mol.
GTATTAGGAAACTAGTAC (((.(((....))).))): in data set [1], the Tm was found to be 29 °C. The folding enthalpy in data set [2] is -16.2 kcal/mol.
For the sequence GCACTGGGAAACTGGTGC ((((..(....)..)))), in data set [1], the Tm is 48.8 °C. The folding enthalpy in data set [2] is -33 kcal/mol.
With GCTGACGGAAACGTTGGC ((..(((....)))..)), the Tm in data set [1] was found to be 47 °C. Also, the folding enthalpy in data set [2] was -27.3 kcal/mol.
On to GATCGAGATATCGATC ((((((....)))))), for which the Tm in data set [1] worked out at 58.7 °C. Also, the folding enthalpy in data set [2] was -38.2 kcal/mol.
Turning to GGACTGGGAAACTAGTCC (((((.(....).))))), the Tm in data set [1] was 50.2 °C. Moreover, the folding enthalpy in data set [2] is -32.1 kcal/mol.
GCAGTCGGAAACAACTGC (((((.(....).))))): the Tm in data set [1] was 46.1 °C. Besides, in data set [2], the folding enthalpy was -32.9 kcal/mol.
For GAAGCCGAAAGGCGTTC ((((((....))).))), the Tm in data set [1] was 46.7 °C. In addition, the folding enthalpy in data set [2] was -8.99 kcal/mol.
In the case of GGAGTCCGAAAGGATTCC (((.(((....))).))), the Tm in data set [1] amounted to 55.7 °C. Besides, in data set [2], the folding enthalpy was -47.8 kcal/mol.
For the sequence GATCACCACAGTGATC ((((((....)))))), in data set [1], the Tm worked out at 57.4 °C. The folding enthalpy in data set [2] was -40.4 kcal/mol.
Taken in the same sequence, the figures for GGGACCGGAAACGGTTCC ((.((((....)))).)) were 62.6 °C and -42.5 kcal/mol.
Consider CTCATGAAAATGAG (((((....))))), for which the Tm in data set [1] was 44.8 °C. Besides, the folding enthalpy in data set [2] was -21.3 kcal/mol.
On the same counts, the results for GTAGGGGGAAACCCCCAC ((.((((....)))).)) are 43.5 °C and -12.6 kcal/mol.
As for GATCTCACATGAGATC ((((((....)))))), the Tm in data set [1] came to 52.5 °C. Besides, in data set [2], the folding enthalpy was -40.1 kcal/mol.
With GTGACTGGAAACAGCCAC (((.(((....))).))), the Tm in data set [1] is 47.9 °C. In data set [2], the folding enthalpy is -41.7 kcal/mol.
On to GATCCCGGAAACGGGACC (.(((((....))))).), for which the Tm in data set [1] is 46.7 °C. In addition, in data set [2], the folding enthalpy is -11 kcal/mol.
Turning to GATCCCGAAAGGGTCATC ((((((....)))..))), the Tm in data set [1] came to 42.8 °C. Further, in data set [2], the folding enthalpy was -12.1 kcal/mol.
As for GGTGTCGAAAGACTGACC ((((((....)))..))), the Tm in data set [1] was found to be 40.5 °C. Further, the folding enthalpy in data set [2] was -18.4 kcal/mol.
On the same counts, the results for GCGTTGCCACGC ((((....)))) are 53.8 °C and -14.3 kcal/mol.
Take GCCCGTACGAAAGTAGGC (((..(((....)))))): the Tm in data set [1] was found to be 46.3 °C. In data set [2], the folding enthalpy was -17.9 kcal/mol.
Taken in the same sequence, the figures for GATCGGTCGGCCGATC ((((((....)))))) were 59.4 °C and -45.8 kcal/mol.
Turning to GCCCACGGAAACGTGAGC ((.((((....)))).)), in data set [1], the Tm was 50.9 °C. The folding enthalpy in data set [2] is -27.2 kcal/mol.
Consider GATCTACACCTAGATC ((((((....)))))), for which the Tm in data set [1] worked out at 42.5 °C. Moreover, in data set [2], the folding enthalpy was -39.5 kcal/mol.
On the same counts, the results for GATCAACTCGTTGATC ((((((....)))))) are 57.5 °C and -42.6 kcal/mol.
As for GCGGTACGCCGC ((((....)))), the Tm in data set [1] worked out at 67 °C. Besides, the folding enthalpy in data set [2] was -13.5 kcal/mol.
GCTGCACGAAAGTGGAGC (((.(((....))).))): in data set [1], the Tm was found to be 65.6 °C. Further, the folding enthalpy in data set [2] is -34.2 kcal/mol.
On to GGGAGCGAAAGCTAACCC ((((((....)))..))), for which, in data set [1], the Tm came out at 45 °C. In addition, in data set [2], the folding enthalpy is -16.1 kcal/mol.
Turning to GATCGTATCACGATC ((((((...)))))), the Tm in data set [1] is 58.4 °C. Also, the folding enthalpy in data set [2] is -37.6 kcal/mol.
Turning to GCCAGCTCGAAAGAGGGC (((..(((....)))))), the Tm in data set [1] was found to be 45 °C. The folding enthalpy in data set [2] is -24.5 kcal/mol.
For the sequence GCCATTGGAAACGATGGC (((((.(....).))))), in data set [1], the Tm was determined as 54.1 °C. Moreover, the folding enthalpy in data set [2] was -45.8 kcal/mol.
Take GTCTTGCCGAAAGGCGAC (((..(((....)))))): in data set [1], the Tm is 38.3 °C. The folding enthalpy in data set [2] was -10.7 kcal/mol.

Values taken from the array DNA melting data of Ke et al. (doi:10.1101/2024.01.08.574731).
